# Results as given in publication PMC3962999 (The Biochemical journal, 2011).
# Several values for one entry are separate records, joined by “and”; a condition that tells them apart may be missing. Identical values can stand only once. Like-named read-outs stand apart in the source and are kept apart here.
# Columns and labels:
# [1] = target: T1, phosphatase-like domain of PPIP5K1 (PBD1) (Homo sapiens, UniProt Q6PFW1); assay: Phosphatase assay with phosphatase-like domain of PPIP5K1; format: biochemical; details: for hydrolysis of inositol phosphate: up to 15 h at 37 °C, trace 3H-labelled material (InsP6 also 1 μM)
# T1 sequence (Q6PFW1 382-917): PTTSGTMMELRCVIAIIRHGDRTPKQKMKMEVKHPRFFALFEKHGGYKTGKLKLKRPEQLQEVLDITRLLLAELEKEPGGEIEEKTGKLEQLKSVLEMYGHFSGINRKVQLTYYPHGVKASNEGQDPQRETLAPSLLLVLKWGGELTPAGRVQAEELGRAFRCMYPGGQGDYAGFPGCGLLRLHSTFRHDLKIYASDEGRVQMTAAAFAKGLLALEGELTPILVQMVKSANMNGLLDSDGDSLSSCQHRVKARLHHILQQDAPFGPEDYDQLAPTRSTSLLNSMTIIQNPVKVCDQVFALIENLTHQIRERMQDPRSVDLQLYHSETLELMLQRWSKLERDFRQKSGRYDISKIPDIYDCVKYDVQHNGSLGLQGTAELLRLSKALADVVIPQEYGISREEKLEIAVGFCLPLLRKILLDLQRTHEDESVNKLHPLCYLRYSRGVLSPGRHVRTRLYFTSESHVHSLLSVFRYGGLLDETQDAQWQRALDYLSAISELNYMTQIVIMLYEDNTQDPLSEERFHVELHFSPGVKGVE
# Procedure, shortened: (§1)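 Enzyme and 50 mM p-nitrophenyl phosphate were incubated at 37 °C in EDTA-free phosphatase buffer: 5 mM Hepes pH 7.2, 100 mM KCl, 2 mM MgCl₂, 0.5 mg/ml BSA. Reactions were stopped with 1 M NaOH, and p-nitrophenol accumulation was read as absorbance. Phosphatase-like domains were His-tagged constructs made in E. coli with pGro7 chaperones, purified by Ni-NTA then SP cation exchange. hMIPP was recombinant.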
# [2] = target: T2, phosphatase-like domain of PPIP5K2 (PBD2) (Homo sapiens, UniProt O43314); assay: Phosphatase assay with phosphatase-like domain of PPIP5K2; format: biochemical; details: for hydrolysis of inositol phosphate: results not shown
# T2 sequence (O43314 371-901 isoform O43314-2): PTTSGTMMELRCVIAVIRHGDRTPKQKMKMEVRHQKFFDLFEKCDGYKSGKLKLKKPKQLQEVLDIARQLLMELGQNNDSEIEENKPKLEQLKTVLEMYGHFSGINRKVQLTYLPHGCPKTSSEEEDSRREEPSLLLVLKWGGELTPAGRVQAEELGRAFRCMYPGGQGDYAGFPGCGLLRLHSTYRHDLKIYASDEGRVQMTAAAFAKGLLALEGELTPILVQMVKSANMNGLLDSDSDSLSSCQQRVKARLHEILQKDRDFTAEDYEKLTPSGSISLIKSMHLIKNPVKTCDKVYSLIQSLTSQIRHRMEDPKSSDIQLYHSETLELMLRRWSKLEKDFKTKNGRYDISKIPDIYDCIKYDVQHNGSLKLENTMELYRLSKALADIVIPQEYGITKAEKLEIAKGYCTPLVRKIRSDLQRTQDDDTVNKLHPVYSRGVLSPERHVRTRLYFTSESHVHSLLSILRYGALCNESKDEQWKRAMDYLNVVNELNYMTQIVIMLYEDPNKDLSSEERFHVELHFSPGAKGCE
# Procedure, shortened: as §1
# PPIP5K1 kinase domain [3] = target: T3, PPIP5K1 kinase domain (Homo sapiens, UniProt Q6PFW1); assay: Kinase assay with PPIP5K1 kinase domain; format: biochemical; details: ratio of kcat/Km, this study
# T3 sequence (Q6PFW1 1-387 limits assumed): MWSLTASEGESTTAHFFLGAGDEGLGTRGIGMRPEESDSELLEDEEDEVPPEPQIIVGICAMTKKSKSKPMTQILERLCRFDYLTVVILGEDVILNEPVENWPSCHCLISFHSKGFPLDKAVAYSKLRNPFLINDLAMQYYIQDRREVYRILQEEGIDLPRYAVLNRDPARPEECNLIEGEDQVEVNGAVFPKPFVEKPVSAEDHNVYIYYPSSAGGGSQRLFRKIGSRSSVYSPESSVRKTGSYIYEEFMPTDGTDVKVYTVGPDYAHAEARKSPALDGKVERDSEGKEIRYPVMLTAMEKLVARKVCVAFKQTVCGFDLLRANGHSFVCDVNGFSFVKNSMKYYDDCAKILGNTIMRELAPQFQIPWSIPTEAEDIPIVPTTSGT
# [4] = system: full-length recombinant human PPIP5K1; details: in vitro; cited from earlier work
# PPIP5K1 kinase domain [5] = target: T3, PPIP5K1 kinase domain; details: cited from earlier work
# PBD2 = target: T4, PBD2 (Homo sapiens, UniProt O43314); assay: PEG precipitation [3H]InsP6 binding assay
# T4 sequence (O43314 371-901 isoform O43314-2): T2 sequence (O43314 371-901 isoform O43314-2)
# Procedure, shortened: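 PBD2 (32 μg) was incubated 20 min at 4 °C in 25 mM Hepes pH 7.2 containing 5 mg/ml γ-globulin, 100 mM KCl, 1 mM EDTA and 1 mM DTT. Each tube held ~15000 d.p.m. [³H]InsP₆ plus increasing unlabelled InsP₆ or C₈-PtdIns(3,4,5)P₃. Ice-cold 30 % PEG was added, samples were held 10 min at 0–4 °C and centrifuged at 10 000 g. Washed pellets were counted, and Kd and Bmax came from the saturation binding plot.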
# NIH 3T3 cells = assay: Confocal immunofluorescence of FLAG-PPIP5K1 translocation to the plasma membrane; format: cell-based
# Procedure, shortened: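 NIH 3T3 cells on glass-bottom dishes were transfected 24 h after seeding with full-length FLAG-tagged human PPIP5K1 (Lipofectamine 2000). The next day they were serum-starved 3 h, then given PDGF. Cells were fixed in 3 % paraformaldehyde/4 % sucrose (15 min, 23 °C), permeabilized with 0.2 % Triton X-100, and blocked. Staining used anti-FLAG (2 h, 37 °C), Alexa 488 secondary and DAPI. Confocal ×63 line intensity profiles gave plasma membrane/cytoplasm pixel intensity ratios.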
# GRP-1 PH domain [6] = target: T5, GRP-1 PH domain (Mus musculus, UniProt O08967); assay: SPR equilibrium binding to immobilized lipid vesicles, GRP-1 PH domain
# T5 sequence (O08967 264-380 limits assumed): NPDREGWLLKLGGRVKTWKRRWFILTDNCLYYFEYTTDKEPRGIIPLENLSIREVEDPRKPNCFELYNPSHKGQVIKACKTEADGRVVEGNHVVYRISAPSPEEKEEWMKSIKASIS
# Procedure, shortened: (§2)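 Large unilamellar vesicles (PtdCho/PtdE/test phosphoinositide 77:20:3) were captured on an L1 chip to 5000 RU. Signals were corrected against phosphoinositide-free vesicles. Kd came from nonlinear fitting of Req = Rmax/(1+Kd/C). Concentrations were: GRP-1 PH domain 2.5–125 nM; PBD1 on PtdIns(3,4,5)P₃ 5–150 nM; bisphosphate vesicles 75–1900 nM.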
# PBD2 (PPIP5K2) = target: T6, PBD2 (PPIP5K2) (Homo sapiens, UniProt O43314); assay: SPR equilibrium binding to immobilized lipid vesicles, PBD2; details: for binding to PBD2: SPR, in words
# T6 sequence (O43314 371-901 isoform O43314-2): T2 sequence (O43314 371-901 isoform O43314-2)
# Procedure, shortened: as §2
# PBD1 (PPIP5K1) = target: T7, PBD1 (PPIP5K1) (Homo sapiens, UniProt Q6PFW1); assay: SPR equilibrium binding to immobilized lipid vesicles, PBD1; details: for binding to PBD1: SPR, in words
# T7 sequence (Q6PFW1 382-917): T1 sequence (Q6PFW1 382-917)
# Procedure, shortened: as §2
# GRP-1 PH domain [7] = target: T5, GRP-1 PH domain; details: read-out: Kd, values published by others; same technique; cited from earlier work
# hMIPP = target: T8, hMIPP (Homo sapiens, UniProt Q9UNW1); assay: Hydrolysis of p-nitrophenyl phosphate by hMIPP; format: biochemical; details: 50 mM p-nitrophenyl phosphate, 90 ug hMIPP
# T8 sequence (Q9UNW1 31-487): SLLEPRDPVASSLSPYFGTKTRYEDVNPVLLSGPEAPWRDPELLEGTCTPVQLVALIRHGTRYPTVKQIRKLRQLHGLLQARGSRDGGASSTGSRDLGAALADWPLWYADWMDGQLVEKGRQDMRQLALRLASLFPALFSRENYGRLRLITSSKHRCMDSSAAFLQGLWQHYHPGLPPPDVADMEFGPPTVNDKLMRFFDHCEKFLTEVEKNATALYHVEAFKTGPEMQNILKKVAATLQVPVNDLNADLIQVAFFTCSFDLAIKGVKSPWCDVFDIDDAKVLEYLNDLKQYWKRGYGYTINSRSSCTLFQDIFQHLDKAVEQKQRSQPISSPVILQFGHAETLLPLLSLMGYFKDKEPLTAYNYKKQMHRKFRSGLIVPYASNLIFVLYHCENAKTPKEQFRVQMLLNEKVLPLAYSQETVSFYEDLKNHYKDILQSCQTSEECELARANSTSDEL
# Procedure, shortened: as §1
# [8] = Stability of InsP8 through acid-quench, neutralization and HPLC; format: physicochemical; details: HPLC-purified [3H]InsP8
compound,measurement,setting,value
O=P(O)(O)OC1[C@@H](OP(=O)(O)O)[C@@H](OP(=O)(O)O)C(OP(=O)(O)OP(=O)(O)O)[C@H](OP(=O)(O)O)[C@H]1OP(=O)(O)O (some centres unmarked) [1/3-PP-InsP5],hydrolysis of inositol phosphate,[1],none of these polyphosphates were hydrolysed
same,hydrolysis of inositol phosphate,[2],Identical results
O=P(O)(O)OC1[C@@H](OP(=O)(O)O)[C@H](OP(=O)(O)O)C(OP(=O)(O)OP(=O)(O)O)[C@H](OP(=O)(O)O)[C@H]1OP(=O)(O)O (some centres unmarked) [5-PP-InsP5],catalytic preference for 5-PP-InsP5 over InsP6,PPIP5K1 kinase domain [3],80 fold
same,dephosphorylation by full-length PPIP5K1,[4],does not de-phosphorylate
same,catalytic specificity for 5-PP-InsP5 relative to InsP6,PPIP5K1 kinase domain [5],2.5 fold
same,hydrolysis of inositol phosphate,[1],none of these polyphosphates were hydrolysed
same,hydrolysis of inositol phosphate,[2],Identical results
"CCCCCCCC(=O)OC[C@H](COP(=O)(O)OC1[C@H](O)[C@H](OP(=O)(O)O)C(OP(=O)(O)O)[C@H](OP(=O)(O)O)[C@H]1O)OC(=O)CCCCCCC (some centres unmarked) [C8 soluble analogue of PtdIns(3,4,5)P3, C8-PtdIns(3,4,5)P3, reference compound]",potency relative to InsP6 at displacing [3H]InsP6,PBD2; PEG-precipitation assay,2- to 3 fold
same,hydrolysis of the lipid (phosphate release),"[1]; PBD1 35 μg/ml, 24 h at 37 °C, 1 mM lipid",unable to detect any hydrolysis
"O=P(O)(O)OC1[C@@H](OP(=O)(O)O)[C@H](OP(=O)(O)O)C(O)[C@H](OP(=O)(O)O)[C@H]1OP(=O)(O)O (some centres unmarked) [Ins(1,3,4,5,6)P5]",dephosphorylation by full-length PPIP5K1,[4],does not de-phosphorylate
O=P(O)(O)O[C@H]1[C@H](OP(=O)(O)O)[C@@H](OP(=O)(O)O)[C@H](OP(=O)(O)O)[C@@H](OP(=O)(O)O)[C@H]1OP(=O)(O)O [InsP6],dephosphorylation by full-length PPIP5K1,[4],does not de-phosphorylate
same,Bmax,PBD2; InsP6 binding to PBD2,0.6 mol/mol of protein
same,Kd,"PBD2; saturation binding plot, 4 °C",600 nM and 570 nM
same,hydrolysis of inositol phosphate,[1],none of these polyphosphates were hydrolysed
same,hydrolysis of inositol phosphate,[2],Identical results
"O=c1cc(N2CCOCC2)oc2c(-c3ccccc3)cccc12 [LY294002, reference compound]",PDGF-induced translocation of PPIP5K1,NIH 3T3 cells; 15 min pre-treatment with 100 μM LY294002 before 50 ng/ml PDGF for 5 min,largely prevented
"CCCCC/C=C\C/C=C\C/C=C\C/C=C\CCCC(=O)O[C@H](COC(=O)CCCCCCCCCCCCCCCCC)COP(=O)(O)O[C@H]1[C@H](O)[C@@H](OP(=O)(O)O)[C@H](OP(=O)(O)O)[C@@H](OP(=O)(O)O)[C@H]1O [PtdIns(3,4,5)P3]",Kd,GRP-1 PH domain [6],59 nM
same,Kd,PBD2 (PPIP5K2),705 nM
same,Kd,PBD1 (PPIP5K1),96 nM
same,Kd,GRP-1 PH domain [7],28 to 170 nM
"O=P(O)(O)OC1C(OP(=O)(O)O)C(OP(=O)(O)OP(=O)(O)O)C(OP(=O)(O)O)C(OP(=O)(O)OP(=O)(O)O)C1OP(=O)(O)O (centres unmarked) [[PP]2-InsP4, 1/3,5-[PP]2-InsP4]",dephosphorylation by full-length PPIP5K1,[4],does not de-phosphorylate
same,hydrolysis of inositol phosphate,[1],none of these polyphosphates were hydrolysed
same,hydrolysis of inositol phosphate,[2],Identical results
"O=[N+]([O-])c1ccc(OP(=O)(O)O)cc1 [p-nitrophenyl phosphate, reference compound]",rate of p-nitrophenyl phosphate hydrolysis,hMIPP,approx. 10 nM/mg of protein per min
same,hydrolysis of p-nitrophenyl phosphate,"[1]; 50 mM p-nitrophenyl phosphate, 90 μg PBD1",no activity
same,hydrolysis of p-nitrophenyl phosphate,"[2]; 50 mM p-nitrophenyl phosphate, 90 μg PBD2",no activity
InsP8,"dephosphorylation after acid-quench, neutralization and HPLC",[8],did not detect any dephosphorylation
same,"recovery after acid-quench, neutralization and HPLC",[8],> 85%
same,hydrolysis of inositol phosphate,[1],none of these polyphosphates were hydrolysed
same,hydrolysis of inositol phosphate,[2],Identical results
PDGF,proportion of PPIP5K1 at the plasma membrane,"NIH 3T3 cells; 50 ng/ml PDGF, 5 min",significant increase
Ptd3P,binding to PBD2,PBD2 (PPIP5K2),did not bind
same,binding to PBD1,PBD1 (PPIP5K1),did not bind
Ptd4P,binding to PBD2,PBD2 (PPIP5K2),did not bind
same,binding to PBD1,PBD1 (PPIP5K1),did not bind
Ptd5P,binding to PBD2,PBD2 (PPIP5K2),did not bind
same,binding to PBD1,PBD1 (PPIP5K1),did not bind
"PtdIns(3,4)P2","affinity relative to PtdIns(3,4,5)P3 (fold lower)",PBD1 (PPIP5K1); PBD1,approx. 6 fold
same,binding to PBD1,PBD1 (PPIP5K1),significantly weaker ligands
"PtdIns(3,5)P2",binding to PBD2,PBD2 (PPIP5K2),did not bind
same,binding to PBD1,PBD1 (PPIP5K1),no significant binding
